This is a sample that favours compounds with a hit; in the whole collection about 4.6% have one here.
Pemphigus Ab inh: human desmoglein-3 autoantibody binding inhibition | P32926 | DSG3-coupled beads, scFv-anti-DSG3-GFP binding, flow cytometry; hits give low values | binding (percent of control), % at 10 µM | 0.48% of 310,000 active | AID 588358;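 active means binding more than 3 SD below its plate's average and above zero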;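 further: hits lower antibody fragment binding to DSG3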
NLRP3 yeast inh: NALP3 inhibition in yeast. Yeast reconstituted NLRP3/ASC/caspase-1, beta-gal luminescence, 24 h. inhibition, % at 10 µM. 0.39% of 330,000 active. AID 2825;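 active means inhibition of 50% or more; inactive means inhibition below 50%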;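 further: plate controls were induced DMSO wells for no effect and uninduced yeast grown without galactose for full effect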
Arr AP2 block: blocks beta-arrestin peptide binding to AP2 adaptin | 0.31% of 340,000 active | inhibition, % at 10 µM | FITC-arrestin peptide / GST-AP2 beads, flow cytometry; AP2 beta2 appendage carries R879A mutation;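 active means inhibition above a set limit, near 3 SD of compounds lacking own fluorescence, cut at about 54% in these data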;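 further: plate controls were DMSO wells for no effect and 5 µM unlabelled arrestin peptide for full effect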
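Material – GST-tagged AP2 beta2-adaptin appendage (R879A) on 4 µm glutathione beads · Probe or stimulus – fluorescein-tagged arrestin peptide at 50 nM final · Timing – 12 min plus 1 h, RT · Detection – bead flow cytometry, FITC channel · Read-out basis – inhibition as reduced fluorescein signal on beads, percent · Medium – PBS plus Tween 20 (0.05%) and BSA (0.1%)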
NALP1 yeast inh: inhibitors of NALP1 inflammasome in yeast; inhibition, % at 10 µM; 0.61% of 280,000 active; AID 2071; S. cerevisiae NALP1/ASC/caspase-1 growth, X-gal OD620, 72 h; in the data active means inhibition mostly above about 24%, no sharp cut-off; inactive means mostly below about 32%
PolyA inhibitor: yeast polyadenylation inhibition; S. cerevisiae SKY197-pL101 polyadenylation reporter, beta-gal luminescence; efflux-impaired pdr1/pdr3 knockout yeast; score 100 = 6 SD above DMSO; AID 1875; 0.02% of 300,000 active; activity score, % at 12 µM;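 active means lowest replicate activity score at least 50, where 100 means six control SD above control mean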;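 further: yeast exposed to compound for 9 h at 30 °C; higher score means more reporter readthrough which indicates perturbed polyadenylation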
ALR H2O2 inh: inhibitors of human sulfhydryl oxidase ALR | AID 485317 | inhibition, % (test concentration not listed) | 3.8% of 290,000 active | purified ALR, DTT oxidation, H2O2 HRP-luminol luminescence | P55789;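 active means mean replicate inhibition above about 79%, with every replicate also reaching it, limit read from the data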
Target sequence (P55789 whole entry, looked up): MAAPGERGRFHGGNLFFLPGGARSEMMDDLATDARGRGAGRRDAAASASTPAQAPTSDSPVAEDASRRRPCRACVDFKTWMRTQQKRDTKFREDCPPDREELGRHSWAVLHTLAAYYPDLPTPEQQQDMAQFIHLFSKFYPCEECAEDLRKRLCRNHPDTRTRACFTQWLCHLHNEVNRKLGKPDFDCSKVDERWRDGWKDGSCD
An asterisk follows results filed as active.

For CCOc1ccccc1N1CCN(CC(O)COC2CCCc3ccccc32)CC1 (stereo unspecified) the results were Pemphigus Ab inh -39*, NLRP3 yeast inh 22, Arr AP2 block 11, NALP1 yeast inh 20, PolyA inhibitor 12 and ALR H2O2 inh 13.
`Cc1ccc2nc(-c3ccc(Br)o3)oc(=O)c2c1` gave Pemphigus Ab inh 103, NLRP3 yeast inh 15, Arr AP2 block 5, NALP1 yeast inh 17, PolyA inhibitor -1 and ALR H2O2 inh 89*.
Screening O=S(=O)(NC1CCCC1)c1ccc(F)cc1F returned Pemphigus Ab inh 100.
O=C(CSc1ccsc1[N+](=O)[O-])NCCc1ccc(Cl)cc1 was read as Pemphigus Ab inh 101, NLRP3 yeast inh 1, Arr AP2 block -1, NALP1 yeast inh 2, PolyA inhibitor 1 and ALR H2O2 inh -4.
CSCCC(NC(=O)c1ccco1)C(=O)N1CC(C)OC(C)C1 (stereo unspecified) was read as NLRP3 yeast inh 13, Arr AP2 block -4 and ALR H2O2 inh 1.
For COc1ccccc1S(=O)(=O)Cc1ccc(C(=O)N2CCCC2)o1 the results were Pemphigus Ab inh 103, NLRP3 yeast inh 10, Arr AP2 block -1, NALP1 yeast inh -4, PolyA inhibitor -14 and ALR H2O2 inh 93*.
`CCCOC(c1ccccc1)(c1ccc(C(F)(F)F)cc1)C(Oc1nc(C)cc(C)n1)C(=O)O` (stereo unspecified) gave Pemphigus Ab inh 131, NLRP3 yeast inh -7, Arr AP2 block 12, NALP1 yeast inh 1, PolyA inhibitor inconclusive and ALR H2O2 inh 96*.
Cc1ccc(C(=O)CC(=O)COc2ccc(Cl)cc2C)cc1 was read as Pemphigus Ab inh 87, NLRP3 yeast inh 2, Arr AP2 block 1, NALP1 yeast inh 15, PolyA inhibitor 21 and ALR H2O2 inh -6.
For Cn1c(-c2ccccc2O)cc2ccccc21 the results were Pemphigus Ab inh 109, NLRP3 yeast inh 12, Arr AP2 block 2, NALP1 yeast inh 16 and PolyA inhibitor -9.
For Cc1ccc(N(C(=O)CNC(=O)c2ccco2)C(C(=O)NC2CCCCC2)c2cccnc2)c(C)c1 (stereo unspecified) the results were NLRP3 yeast inh 4, Arr AP2 block -1, NALP1 yeast inh 15, PolyA inhibitor -3 and ALR H2O2 inh -5.
Screening CC(=O)N1CCN(c2ccc(C(N)=O)cc2[N+](=O)[O-])CC1 returned Pemphigus Ab inh 89, NLRP3 yeast inh -6, Arr AP2 block 2, NALP1 yeast inh 32*, PolyA inhibitor -2 and ALR H2O2 inh -5.
Screening Cc1ccc(NC(=S)NNc2ccc(C(=O)O)cc2[N+](=O)[O-])cc1C returned NLRP3 yeast inh 22, Arr AP2 block 19, PolyA inhibitor 22 and ALR H2O2 inh 99*.
O=C(c1ccccc1)N1CCN(c2ccc(NCc3ccc4c(c3)OCO4)cc2)CC1 was read as Pemphigus Ab inh 92, NLRP3 yeast inh -10, Arr AP2 block 30, NALP1 yeast inh 23, PolyA inhibitor -3 and ALR H2O2 inh 89*.
CC(Oc1ccc(C#N)cc1)C(=O)NC1CCCC1 (stereo unspecified) was read as Pemphigus Ab inh 100, NLRP3 yeast inh 13 and Arr AP2 block 8.
Screening COc1ccc(NC(=O)CN2C(=O)/C(=C3\SC(=S)N(CCC(=O)O)C3=O)c3ccccc32)cc1 returned Pemphigus Ab inh 82*, NLRP3 yeast inh -10, Arr AP2 block 31, NALP1 yeast inh 10 and PolyA inhibitor 6.
`COc1ccc(NS(=O)(=O)NC(=O)c2c[nH]c3ccccc23)cc1` gave Pemphigus Ab inh 102, NLRP3 yeast inh -3, Arr AP2 block -5, NALP1 yeast inh 23, PolyA inhibitor -8 and ALR H2O2 inh 1.
Cc1ccc(S(=O)(=O)N2CCC(C(=O)N3CCCCCCC3)CC2)cc1C was read as Pemphigus Ab inh 107.
Screening CCn1c(CNc2nc3ccccc3n2C(C)C)nc2ccccc21 returned Pemphigus Ab inh 108, NLRP3 yeast inh -7, Arr AP2 block 20, NALP1 yeast inh 18, PolyA inhibitor 6 and ALR H2O2 inh 98*.
COc1cccc(Nc2c(F)c(OC)c(F)c(F)c2C(=O)O)c1 was read as Pemphigus Ab inh 111, NLRP3 yeast inh 16, Arr AP2 block 4, NALP1 yeast inh 12, PolyA inhibitor 9 and ALR H2O2 inh 21.
COc1ccc(C(=O)N(C)[C@H]2C[C@H]3c4[nH]c5ccccc5c4CCN3C(=O)[C@H]2CO)cc1 was read as Pemphigus Ab inh 98.
`COc1cc(/C=C/C(=O)OCC(=O)N2CC3(C)CC2CC(C)(C)C3)ccc1O` (stereo unspecified) gave Pemphigus Ab inh 88, NLRP3 yeast inh 13, Arr AP2 block -7, NALP1 yeast inh 14, PolyA inhibitor 16 and ALR H2O2 inh 99*.
`CNc1ccccc1-n1ccc(-c2ccccc2)n1` gave Pemphigus Ab inh 112, NLRP3 yeast inh -28, Arr AP2 block 12, NALP1 yeast inh 1, PolyA inhibitor -18 and ALR H2O2 inh 94*.
Screening NC(=O)c1nn(CC(=O)Nc2cccc(S(=O)(=O)N3CCCC3)c2)c(=O)c2ccccc12 returned NLRP3 yeast inh 10, Arr AP2 block -5 and ALR H2O2 inh -6.
Cc1cc(C)nc(N/N=C/c2ccc(N3CCOCC3)cc2)n1 was read as Pemphigus Ab inh 111, NLRP3 yeast inh -2, Arr AP2 block -5, NALP1 yeast inh 3, PolyA inhibitor -1 and ALR H2O2 inh 97*.
For Cc1cccc(N2C(=O)/C(=C/c3ccccn3)SC2=S)c1 the results were Pemphigus Ab inh 102, NLRP3 yeast inh 16, Arr AP2 block 10, NALP1 yeast inh 21, PolyA inhibitor -2 and ALR H2O2 inh 2.
Screening O=C(NC1CC1)c1cc2cc(Br)ccc2s1 returned Pemphigus Ab inh 96, NLRP3 yeast inh 21, Arr AP2 block 4, NALP1 yeast inh 30*, PolyA inhibitor -11 and ALR H2O2 inh 0.
Screening Cc1cccc(C)c1NC(=O)CN(C)C(=O)c1ccc(OCc2ccccc2)cc1 returned Pemphigus Ab inh 102.
Screening COc1ccc(-n2nnnc2S(=O)(=O)Cc2ccc(C(=O)O)cc2)cc1 returned Pemphigus Ab inh 109, NLRP3 yeast inh 20, Arr AP2 block -16, NALP1 yeast inh 9, PolyA inhibitor 0 and ALR H2O2 inh 98*.

Assay outcomes deposited in PubChem by several laboratories.
